PostGolgi yeast – growth inhibition of a yeast mutant, post-Golgi transport screen | post-Golgi transport phenotypic cell assay | inhibition, % at 10 µM | 98,000 tested, 0.9% active | AID 739;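 also: yeast cells grown in 1536-well plates; yeast grown about 18 h at 30C before absorbance read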
Yeast lifespan up – extends the lifespan of yeast | S. cerevisiae growth with nicotinamide, OD615; deaD strain in restrictive glucose medium | inhibition of the nicotinamide effect, % at 10 µM | 130,000 tested, 0.68% active;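 active = inhibition above a set limit, placed 3 SD over the median of all compounds, cut at about 26% in these data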
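System: Modified budding yeast, DeaD strain | Buffer or medium: Restrictive glucose medium | Also added: 1.5 mM nicotinamide | Doses: 10 µM single point, 0.25% DMSO | Schedule: 48 h compound exposure at 30 °C, humidified | Detection: Absorbance at 615 nm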
PostGolgi ctrl – inhibits growth of the yeast control strain. efflux-deficient yeast background strain, growth absorbance A615, 16 h. inhibition, % at 10 µM. 98,000 tested, 5% active. AID 738
BB579 growth dn – chemicals that inhibit yeast BB579 growth in restrictive medium (lifespan-shortening candidates); S. cerevisiae BB579 growth, OD615, 48 h; inhibition, % at 10 µM; 140,000 tested, 0.51% active;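 active = inhibition above a set limit, 3 SD over the mean compound inhibition, cut at about 44% in these data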
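Test system: DeaD yeast strain BB579 / Buffer or medium: restrictive glucose-based CSMM-D medium / Doses: single 10 µM dose / Schedule: 4 h cell preincubation, 48 h compound exposure, 30 °C humidified / Technique: culture absorbance at 615 nm / Controls: amphotericin B positive control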
Large screens that a line does not name were inactive. Many of the other results were omitted from the sample, so hits are more common in it than they were. Rule as the data show it, unless noted: active = inhibition above about 30%; inactive = the rest.

Cc1ccccc1/C=N/Nc1ccnc2cc(Cl)ccc12	none (no result: PostGolgi yeast, PostGolgi ctrl)
COc1ccc(NC(=S)Nc2ccccc2)cn1	none (no result: PostGolgi yeast, PostGolgi ctrl)
Cc1nn(Cc2ccccc2)c(=O)n1N(C)c1ncc(C(F)(F)F)cc1Cl	none
CC(NC(=O)c1cccs1)c1nnc(SCc2ccc(Cl)cc2Cl)n1C (centres undefined)	none (no result: PostGolgi yeast, PostGolgi ctrl)
O=C(CSc1nc(C2CC2)nc2ccccc12)N1c2ccccc2Sc2ccc(C(F)(F)F)cc21	none
O=C1c2ccc3c4c(ccc(c24)C(=O)N1NC(=O)C(F)(F)F)CC3	BB579 growth dn 54
Cc1ccc(S(=O)(=O)NC(C)C(c2cccs2)N2CCN(C)CC2)cc1 (centres undefined)	none (no result: PostGolgi yeast, Yeast lifespan up, PostGolgi ctrl)
OC1(c2cccc(C(F)(F)F)c2)CCN(c2ncnc3c2[nH]c2ccc(F)cc23)CC1	PostGolgi ctrl 32.8
CCOc1ccccc1OCCCNCc1ccco1	none (no result: PostGolgi yeast, PostGolgi ctrl)
COc1ccc(NC(=O)C2CCCN(S(=O)(=O)c3ccc(C)cc3)C2)cc1OC (centres undefined)	none (no result: PostGolgi yeast, Yeast lifespan up, PostGolgi ctrl)
S=C(NNc1ccc2ccccc2c1)NC1CCCCC1	none (no result: PostGolgi yeast, PostGolgi ctrl)
Fc1ccc2[nH]c3c(N4CCN(c5ccccc5)CC4)ncnc3c2c1	PostGolgi yeast 76.3, PostGolgi ctrl 79.5
N#Cc1ccccc1Cn1cc(/C=C/[N+](=O)[O-])c2ccccc21	Yeast lifespan up 34.5 (no result: PostGolgi yeast, PostGolgi ctrl)
COC(=O)c1nn(-c2ccc3c(c2)CCN3C(C)=O)cc1O	none
CC1=Nn2c(nnc2-c2cc(-c3ccccc3)n[nH]2)SC1	none
NC(=O)CC[C@H](NC(=O)c1ccc(F)cc1)C(=O)OCC(=O)Nc1ccc(N2CCOCC2)cc1	none (no result: PostGolgi yeast, PostGolgi ctrl)
N#Cc1nc(Cc2cccc3ccccc23)oc1N1CCCCC1	PostGolgi ctrl 36.1
CCN1CCN(c2cc(C(C)(C)C)nc3c(-c4ccccc4)c(C)nn23)CC1	PostGolgi ctrl 76
Clc1ccc(-n2nnnc2SCc2c(-c3ccccc3)nc3sccn23)cc1	PostGolgi ctrl 34.7
CCc1nc(NCc2ccc3c(c2)OCO3)c2oc3ccccc3c2n1	PostGolgi ctrl 55
CCCCc1oc2ccccc2c1C(=O)c1cc(I)c(OCCN(CC)CC)c(I)c1	BB579 growth dn 99.0 (no result: PostGolgi yeast, PostGolgi ctrl)
N#Cc1c(-c2ccccc2)c(-c2ccccc2)nn(CC(=O)NNC(=O)Nc2ccccc2)c1=O	Yeast lifespan up 62
COc1ccc(CC(=O)Nc2ccc(C(=O)Nc3ccccc3C(=O)O)cc2)cc1OC	none (no result: PostGolgi yeast, PostGolgi ctrl)
O=C(NCC(c1cccnc1)N1CCN(c2ccc(F)cc2)CC1)c1cccc(Cl)c1 (centres undefined)	PostGolgi yeast 76.6, PostGolgi ctrl 91.2
Nc1c(C(=O)c2ccc(Br)s2)oc2ccccc12	PostGolgi ctrl 37
COc1ccc(O[C@H]2C=C[C@@H](c3ccccc3)O[C@@H]2COC(=O)CC/C(C)=N/OC[C@@H](O)[C@H]2O[C@@H]3OC(C)(C)O[C@@H]3[C@H]2O)cc1	none (no result: PostGolgi yeast, PostGolgi ctrl)
CCC(C)NS(=O)(=O)c1ccc(NS(C)(=O)=O)cc1 (centres undefined)	PostGolgi yeast 47.5
O=C(CN1CCC(n2nnc3cc(C(F)(F)F)ccc32)CC1)N1CCc2ccccc21	Yeast lifespan up 40
CCNC(=O)NC(=O)CSc1nc2ccccc2n1CCOC	none
O=C(CSc1cccc2cccnc12)N1CCCC1	none
CC1CN(C2CCN(S(=O)(=O)c3ccccc3)CC2)CC(C)O1 (centres undefined)	none (no result: PostGolgi yeast, Yeast lifespan up, PostGolgi ctrl)
COC(=O)Nc1ccc(OCc2ccccc2)cc1	none
O=C(NC(=S)NCC1CCCO1)c1ccc(Cl)cc1 (centres undefined)	none (no result: PostGolgi yeast, PostGolgi ctrl)
Nc1c(C(=O)Nc2ccc(Br)cc2)sc2nc(-c3ccco3)ccc12	none
O=c1[nH][nH]cc1C=Nc1ccccc1O	BB579 growth dn 50
Cc1nn(C(C)(C)C)c(OC(=O)c2ccc(Br)o2)c1Sc1ccccc1	Yeast lifespan up 32.8
CCCCOc1[nH]c2nc(-c3ccco3)n(Cc3ccco3)c(=N)c2c1C#N	none
O=C(/C=C/c1cccc(Cl)c1)c1nc2ccccc2[nH]1	PostGolgi yeast 100.3, PostGolgi ctrl 92.7
COc1ccccc1NC(=O)CN1C(=O)NC(CC(C)C)C1=O (centres undefined)	PostGolgi ctrl 48
O=C(N/N=C/c1cccc(Oc2ccccc2)c1)c1ccccc1Br	PostGolgi ctrl 33.4
COc1ccc(Cc2nc(C(=O)Nc3ccc(OC)cc3)cs2)cc1	none
CC12CCC(c3c(C(=O)Nc4nccs4)nn(-c4ccccc4)c31)C2(C)C (centres undefined)	PostGolgi yeast 38.8
COC(=O)CNC(=O)C(C)NC(=O)CNC(=O)OCc1ccccc1 (centres undefined)	none
CN(C1CCCCC1)S(=O)(=O)c1ccc(NC(=O)C2CCCCC2C(=O)O)cc1 (centres undefined)	PostGolgi ctrl 33
CC(C)c1nnc(NC(=O)CCC(=O)NC2CCCc3ccccc32)s1 (centres undefined)	none (no result: PostGolgi yeast, PostGolgi ctrl)
CCc1nc(SCC(=O)c2ccc(Cl)s2)c2oc3ccccc3c2n1	none
Cc1ccc(C(=O)O)cc1N=Cc1cc(Br)cc(Br)c1O	BB579 growth dn 89.6 (no result: PostGolgi yeast, PostGolgi ctrl)
COCCCNC(=S)N1CCN(S(C)(=O)=O)CC1	none (no result: PostGolgi yeast, PostGolgi ctrl)
Cc1ccc(C)c(NC(=O)COC(=O)CC2c3ccccc3CCN2S(=O)(=O)c2ccc(F)cc2)c1 (centres undefined)	none (no result: PostGolgi yeast, PostGolgi ctrl)
NC(=O)CC[C@H](NC(=O)OCc1ccccc1)C(=O)OCc1ccc(Cl)cc1	none (no result: PostGolgi yeast, PostGolgi ctrl)
COc1ccc(C(O)P(=O)(OC2CCCCC2)c2ccc(N(C)C)cc2)cc1OC (centres undefined)	none
O=C(NCc1ccccc1Cl)c1ccccc1Oc1ccccc1	none (no result: PostGolgi yeast, PostGolgi ctrl)
COc1ccc2c(=O)c3c(=O)n(Cc4ccco4)c(-c4ccc(C)cc4)nc3oc2c1	Yeast lifespan up 47, PostGolgi ctrl 44
O=C(N1CCN(c2cccc(Cl)c2)CC1)C1(S(=O)(=O)c2ccc(Cl)cc2)CC1	PostGolgi yeast 80.3, PostGolgi ctrl 89.9
Cc1ccccc1-c1cc(C(=O)Nc2sc(C)c(C)c2C(N)=O)c2ccccc2n1	PostGolgi ctrl 39.0
Cc1cc(C)cc(NC(N)=S)c1	none (no result: PostGolgi yeast, PostGolgi ctrl)
CCCCCCCC(=O)N/N=C(/C)c1c(O)cc(C)oc1=O	Yeast lifespan up 40.2
CN(CC(=O)Nc1cccc(F)c1)C(=O)CCCc1cccs1	none (no result: PostGolgi yeast, PostGolgi ctrl)
O=C1C2CC=CCC2C(=O)N1c1n[nH]c(-c2ccccc2)n1 (centres undefined)	none
O=C1CC(SC(=NCc2ccc3c(c2)OCO3)Nc2ccccc2)C(=O)N1c1ccccc1 (centres undefined)	PostGolgi ctrl 41.2
Cc1ccc(CN(Cc2ccco2)S(=O)(=O)c2ccc(S(=O)(=O)NCC3CCCO3)cc2)cc1 (centres undefined)	none (no result: PostGolgi yeast, PostGolgi ctrl)
CCn1c(CCC(=O)Nc2nc3c(s2)CCCC3)nc2cc(S(=O)(=O)N(C)C)ccc21	PostGolgi ctrl 33.0
CC(=O)N1N=C(c2ccc(Cl)cc2)OC1(C)C	BB579 growth dn 48 (no result: PostGolgi yeast, PostGolgi ctrl)
CCOC(=O)C(=O)Nc1nnc(SCc2ccc(F)cc2)s1	Yeast lifespan up 35 (no result: PostGolgi yeast, PostGolgi ctrl)
COc1ccc(S(=O)(=O)N2CCCC(C(=O)Nc3ccc(OC)c(OC)c3)C2)cc1 (centres undefined)	PostGolgi ctrl 38.8
Fc1ccc(NC(=S)Nc2ccc(F)c(Cl)c2)cc1Cl	PostGolgi yeast 72, PostGolgi ctrl 65
COc1ccc(S(=O)(=O)N2CCN(c3c(C)cccc3C)CC2)cc1OC	PostGolgi ctrl 30.6

High-throughput results: PubChem, SRMLSC
